According to ChEMBL document CHEMBL1138611, “Oxadiazolylindazole sodium channel modulators are neuroprotective toward hippocampal neurones” (J Med Chem, 2009):
Calls of active or inactive are those of the source. The rule behind the calls is not given here.

Experiments:
Hippocampus [1] = assay: Neuroprotective activity in Wistar rat hippocampal slices assessed as ATP concentration at 3 uM relative to tetrodotoxin; type: functional
[2] = target: T1, Sodium channel protein type 8 subunit alpha (Homo sapiens, UniProt Q9UQD0); assay: Inhibition of human Nav1.6 expressed in HEK293 cells assessed as change in membrane potential at 10 uM by patch clamp technique; type: cell-based
In short: (§1)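 Automated parallel whole-cell patch clamp at room temperature on human Nav1.2 or Nav1.6 in HEK293 cells. Each exposure lasts 5 min, at 10 and 50 µM (lamotrigine on Nav1.2 at 30 and 100 µM), with two to four cells per concentration. Peak current inhibition is given as percent, mean of duplicate experiments (n = 2) unless noted otherwise.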

[3] = target: Nav1.5 (sodium channel protein type 5 subunit alpha) (Homo sapiens, UniProt Q14524); assay: Inhibition of human Nav1.5 expressed in HEK293 cells assessed as change in membrane potential using MP-red voltage sensitive dye at 10 uM; type: cell-based; conditions: HEK293 cells expressing human Nav1.5
In short: (§2)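 Human Nav isoforms stably expressed in HEK293 cells with β1 subunit (Nav1.8 without β subunit), with tetrodotoxin sensitivity checked. Membrane potential change read with MP-red voltage-sensitive dye kit. Single-concentration screen at 10 µM gives percent inhibition as mean of duplicates, or an IC50 in µM where determined. Compounds come from 1 or 10 mM DMSO stocks diluted in assay buffer.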

[4] = target: Sodium channel protein type 3 subunit alpha (Homo sapiens) (UniProt Q9NY46); assay: Inhibition of human Nav1.3 expressed in HEK293 cells assessed as change in membrane potential using MP-red voltage sensitive dye at 10 uM; type: cell-based; in short: as §2
[5] = target: Sodium channel protein type 1 subunit alpha (Homo sapiens) (UniProt P35498); assay: Inhibition of human Nav1.1 expressed in HEK293 cells assessed as change in membrane potential using MP-red voltage sensitive dye at 10 uM; type: cell-based; in short: as §2
[6] = target: T1, Sodium channel protein type 8 subunit alpha; assay: Inhibition of human Nav1.6 expressed in HEK293 cells assessed as change in membrane potential using MP-red voltage sensitive dye at 10 uM; type: cell-based; in short: as §2
[7] = target: Sodium channel protein type 2 subunit alpha (Homo sapiens) (UniProt Q99250); assay: Use-dependent inhibition of human Nav1.2 expressed in HEK293 cells at 10 uM using double-pulse protocol by patch clamp technique; type: cell-based
In short: (§3)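 Human Nav1.2 or Nav1.6 in HEK293 cells, automated patch clamp at room temperature with 5 min exposure. Holding potential -80 mV, prepulse -120 mV, then P1 to 0 mV for 200 ms, 200 ms at -80 mV, and P2 to 0 mV for 20 ms, repeated at 0.1 Hz. Use-dependent inhibition I = (1 − P2T/P1T) × P1C/P2C × 100; mean of duplicates.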

[8] = Displacement of [3H]BW202W92 from voltage-gated sodium channel in Wistar rat forebrain synaptosomes by liquid scintillation counting; type: subcellular, Brain
[9] = target: T1, Sodium channel protein type 8 subunit alpha; assay: Inhibition of human Nav1.6 expressed in HEK293 cells assessed as change in membrane potential at 50 uM by patch clamp technique; type: cell-based; in short: as §1
[10] = target: T1, Sodium channel protein type 8 subunit alpha; assay: Use-dependent inhibition of human Nav1.6 expressed in HEK293 cells at 10 uM using double-pulse protocol by patch clamp technique; type: cell-based; in short: as §3
[11] = target: Sodium channel protein type 9 subunit alpha (Homo sapiens) (UniProt Q15858); assay: Inhibition of human Nav1.7 expressed in HEK293 cells assessed as change in membrane potential using MP-red voltage sensitive dye at 10 uM; type: cell-based; in short: as §2
[12] = target: Sodium channel protein type 2 subunit alpha (Homo sapiens) (UniProt Q99250); assay: Inhibition of human Nav1.2 expressed in HEK293 cells assessed as change in membrane potential at 10 uM by patch clamp technique; type: cell-based; in short: as §1
[13] = target: Sodium channel protein type 2 subunit alpha (Homo sapiens) (UniProt Q99250); assay: Use-dependent inhibition of human Nav1.2 expressed in HEK293 cells at 50 uM using double-pulse protocol by patch clamp technique; type: cell-based; in short: as §3
[14] = target: Sodium channel protein type 4 subunit alpha (Homo sapiens) (UniProt P35499); assay: Inhibition of human Nav1.4 expressed in HEK293 cells assessed as change in membrane potential using MP-red voltage sensitive dye at 10 uM; type: cell-based; in short: as §2
[15] = Inhibition of voltage-gated sodium channel in Wistar rat forebrain synaptosomes assessed as inhibition of [14C]guanidium ion flux; type: subcellular, Brain
[16] = target: Sodium channel protein type 10 subunit alpha (Homo sapiens) (UniProt Q9Y5Y9); assay: Inhibition of human Nav1.8 expressed in HEK293 cells assessed as change in membrane potential using MP-red voltage sensitive dye at 10 uM; type: cell-based; in short: as §2
[17] = target: T1, Sodium channel protein type 8 subunit alpha; assay: Use-dependent inhibition of human Nav1.6 expressed in HEK293 cells at 50 uM using double-pulse protocol by patch clamp technique; type: cell-based; in short: as §3
[18] = target: Sodium channel protein type 2 subunit alpha (Homo sapiens) (UniProt Q99250); assay: Inhibition of human Nav1.2 expressed in HEK293 cells assessed as change in membrane potential at 50 uM by patch clamp technique; type: cell-based; in short: as §1
[19] = target: Sodium channel protein type 2 subunit alpha (Homo sapiens) (UniProt Q99250); conditions: HEK293, 100 uM
Hippocampus [20] = assay: Neuroprotective activity in Wistar rat hippocampal slices assessed as ATP concentration at 30 uM relative to tetrodotoxin; type: functional
[21] = target: Sodium channel protein type 2 subunit alpha (Homo sapiens) (UniProt Q99250); conditions: HEK293, 100 uM; remark: listed apart in the source
[22] = target: Sodium channel protein type 2 subunit alpha (Homo sapiens) (UniProt Q99250); conditions: HEK293, 30 uM
[23] = target: Sodium channel protein type 2 subunit alpha (Homo sapiens) (UniProt Q99250); conditions: HEK293, 30 uM; remark: listed apart in the source
Hippocampus [24] = assay: Neuroprotective activity in Wistar rat hippocampal slices assessed as ATP concentration at 50 uM relative to tetrodotoxin; type: functional
Cytochrome P450 2D6 = Cytochrome P450 2D6 (Homo sapiens, UniProt P10635); assay: Inhibition of human recombinant CYP2D6; type: ADME
Cytochrome P450 1A2 = target: T2, Cytochrome P450 1A2 (Homo sapiens, UniProt P05177); assay: Inhibition of human recombinant CYP1A2; type: ADME
T2 sequence (P05177 whole entry): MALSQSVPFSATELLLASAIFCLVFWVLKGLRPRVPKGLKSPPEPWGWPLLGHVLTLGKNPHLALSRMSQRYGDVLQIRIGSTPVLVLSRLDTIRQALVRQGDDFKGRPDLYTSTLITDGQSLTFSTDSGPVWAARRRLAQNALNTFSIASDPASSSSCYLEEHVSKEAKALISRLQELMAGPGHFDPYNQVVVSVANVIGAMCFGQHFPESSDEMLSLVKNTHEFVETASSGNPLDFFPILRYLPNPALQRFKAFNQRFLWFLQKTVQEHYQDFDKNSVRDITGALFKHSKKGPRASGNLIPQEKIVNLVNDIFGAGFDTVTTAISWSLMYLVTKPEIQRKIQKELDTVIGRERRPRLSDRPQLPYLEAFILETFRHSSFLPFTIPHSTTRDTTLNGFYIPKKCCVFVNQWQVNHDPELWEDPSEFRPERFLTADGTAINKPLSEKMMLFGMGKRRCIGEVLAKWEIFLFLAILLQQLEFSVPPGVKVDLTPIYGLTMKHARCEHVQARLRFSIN

Rattus norvegicus [25] = species on record: Rattus norvegicus; assay: Inhibition of […] state of voltage-gated sodium channel in Sprague-Dawley rat hippocampal neurons at 30 uM using 300 ms conditioning voltage step to 0 mV followed by 15 ms period at -90 mV by paired pulse protocol; type: tissue-based; conditions: Hippocampus
In short: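 Paired-pulse protocol on dissociated P14-16 Sprague-Dawley rat hippocampal neurons, compound at 30 µM. A 300 ms conditioning step to 0 mV (P1), 15 ms at -90 mV, then a 10 ms test step to 0 mV (P2). Tonic inhibition at P1 compared with inhibition at P2 after slow inactivation develops.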

[26] = target: T1, Sodium channel protein type 8 subunit alpha; assay: Inhibition of human Nav1.6 expressed in HEK293 cells assessed as change in membrane potential using MP-red voltage sensitive dye; type: cell-based; in short: as §2
Rattus norvegicus [27] = species on record: Rattus norvegicus; assay: Voltage-dependent inhibition of voltage-gated sodium channel in Sprague-Dawley rat hippocampal neurons at 30 uM at an initial membrane potential of -90 mV by voltage clamp technique; type: tissue-based; set-up: scale not given: the % may be the effect or the level left; conditions: Hippocampus
[28] = target: T1, Sodium channel protein type 8 subunit alpha; assay: Inhibition of Nav1.6 using 20 Hz train of 20 voltage steps from -90 mV with duration of 3.5 ms at 30 uM by paired pulse protocol
Rattus norvegicus [29] = species on record: Rattus norvegicus; assay: Use-dependent inhibition of voltage-gated sodium channel in Sprague-Dawley rat hippocampal neurons at 30 uM using 20 Hz train of 20 voltage steps from -90 mV with duration of 3.5 ms by voltage clamp technique; type: tissue-based; conditions: Hippocampus
In short: (§4)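 Whole-cell voltage clamp of dissociated P14-16 Sprague-Dawley rat hippocampal neurons, with compound at 30 µM. A 20 Hz train of 20 voltage steps from -90 mV, each step 3.5 ms or 20 ms, and cumulative depression of peak sodium current during the train compared with control.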

Rattus norvegicus [30] = species on record: Rattus norvegicus; assay: Use-dependent inhibition of voltage-gated sodium channel in Sprague-Dawley rat hippocampal neurons at 30 uM using 20 Hz train of 20 voltage steps from -90 mV with duration of 20 ms by voltage clamp technique; type: tissue-based; conditions: Hippocampus; in short: as §4
Rattus norvegicus [31] = species on record: Rattus norvegicus; assay: Voltage-dependent inhibition of voltage-gated sodium channel in Sprague-Dawley rat hippocampal neurons at 30 uM at an initial membrane potential of -70 mV by voltage clamp technique; type: tissue-based; set-up: scale not given: the % may be the effect or the level left; conditions: Hippocampus

Sequence of Sodium channel protein type 3 subunit alpha (Homo sapiens) (Q9NY46 whole entry, looked up): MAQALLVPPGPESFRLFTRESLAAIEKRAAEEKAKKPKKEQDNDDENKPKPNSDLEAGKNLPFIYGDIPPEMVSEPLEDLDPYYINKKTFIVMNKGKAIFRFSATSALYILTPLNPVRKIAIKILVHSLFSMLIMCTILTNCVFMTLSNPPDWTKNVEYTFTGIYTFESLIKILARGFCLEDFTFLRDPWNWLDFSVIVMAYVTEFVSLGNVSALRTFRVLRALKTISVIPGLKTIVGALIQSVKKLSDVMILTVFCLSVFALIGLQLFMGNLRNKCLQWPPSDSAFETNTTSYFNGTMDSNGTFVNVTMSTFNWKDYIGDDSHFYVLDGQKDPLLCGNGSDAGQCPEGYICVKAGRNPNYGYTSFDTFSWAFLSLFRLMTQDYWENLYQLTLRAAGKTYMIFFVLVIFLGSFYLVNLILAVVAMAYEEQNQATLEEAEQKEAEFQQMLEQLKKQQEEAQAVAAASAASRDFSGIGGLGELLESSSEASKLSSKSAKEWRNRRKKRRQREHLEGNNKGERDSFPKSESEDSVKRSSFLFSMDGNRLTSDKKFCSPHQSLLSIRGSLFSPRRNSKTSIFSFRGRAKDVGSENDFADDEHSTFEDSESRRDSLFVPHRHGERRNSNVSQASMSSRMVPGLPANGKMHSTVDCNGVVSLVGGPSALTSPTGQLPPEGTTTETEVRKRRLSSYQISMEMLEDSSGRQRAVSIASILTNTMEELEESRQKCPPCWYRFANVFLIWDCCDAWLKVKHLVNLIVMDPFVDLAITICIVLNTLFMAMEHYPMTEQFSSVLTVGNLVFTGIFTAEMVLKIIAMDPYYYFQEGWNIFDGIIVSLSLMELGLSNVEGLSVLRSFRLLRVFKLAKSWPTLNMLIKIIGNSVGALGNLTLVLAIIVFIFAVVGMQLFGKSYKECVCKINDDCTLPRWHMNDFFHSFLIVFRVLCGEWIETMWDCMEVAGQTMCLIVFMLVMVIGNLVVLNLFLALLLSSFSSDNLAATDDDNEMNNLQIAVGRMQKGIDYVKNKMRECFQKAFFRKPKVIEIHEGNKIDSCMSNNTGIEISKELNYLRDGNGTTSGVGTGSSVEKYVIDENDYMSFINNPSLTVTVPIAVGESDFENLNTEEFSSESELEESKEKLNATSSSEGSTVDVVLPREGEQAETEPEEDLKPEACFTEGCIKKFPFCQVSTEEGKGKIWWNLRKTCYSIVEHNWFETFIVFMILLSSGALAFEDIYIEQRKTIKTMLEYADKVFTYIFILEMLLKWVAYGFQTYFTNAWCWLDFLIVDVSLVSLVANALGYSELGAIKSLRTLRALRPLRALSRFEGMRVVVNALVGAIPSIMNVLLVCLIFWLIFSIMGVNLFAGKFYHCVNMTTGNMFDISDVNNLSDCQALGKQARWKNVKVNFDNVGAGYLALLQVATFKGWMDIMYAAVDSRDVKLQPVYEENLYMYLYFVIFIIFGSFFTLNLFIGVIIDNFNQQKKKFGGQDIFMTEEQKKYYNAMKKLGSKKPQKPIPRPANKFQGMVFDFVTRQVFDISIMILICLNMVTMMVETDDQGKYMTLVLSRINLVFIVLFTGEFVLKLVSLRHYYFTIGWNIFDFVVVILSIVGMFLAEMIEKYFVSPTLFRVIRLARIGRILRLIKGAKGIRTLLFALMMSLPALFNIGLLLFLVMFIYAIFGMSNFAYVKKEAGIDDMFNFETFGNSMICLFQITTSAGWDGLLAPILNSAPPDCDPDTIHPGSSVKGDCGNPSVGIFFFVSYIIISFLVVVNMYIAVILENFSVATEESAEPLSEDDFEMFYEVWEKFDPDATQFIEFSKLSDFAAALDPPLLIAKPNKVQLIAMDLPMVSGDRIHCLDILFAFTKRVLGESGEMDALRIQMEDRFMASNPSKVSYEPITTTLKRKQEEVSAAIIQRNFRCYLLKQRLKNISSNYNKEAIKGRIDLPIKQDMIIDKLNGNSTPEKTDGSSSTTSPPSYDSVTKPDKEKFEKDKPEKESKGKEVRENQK
Sequence of Sodium channel protein type 2 subunit alpha (Homo sapiens) (Q99250 whole entry, looked up): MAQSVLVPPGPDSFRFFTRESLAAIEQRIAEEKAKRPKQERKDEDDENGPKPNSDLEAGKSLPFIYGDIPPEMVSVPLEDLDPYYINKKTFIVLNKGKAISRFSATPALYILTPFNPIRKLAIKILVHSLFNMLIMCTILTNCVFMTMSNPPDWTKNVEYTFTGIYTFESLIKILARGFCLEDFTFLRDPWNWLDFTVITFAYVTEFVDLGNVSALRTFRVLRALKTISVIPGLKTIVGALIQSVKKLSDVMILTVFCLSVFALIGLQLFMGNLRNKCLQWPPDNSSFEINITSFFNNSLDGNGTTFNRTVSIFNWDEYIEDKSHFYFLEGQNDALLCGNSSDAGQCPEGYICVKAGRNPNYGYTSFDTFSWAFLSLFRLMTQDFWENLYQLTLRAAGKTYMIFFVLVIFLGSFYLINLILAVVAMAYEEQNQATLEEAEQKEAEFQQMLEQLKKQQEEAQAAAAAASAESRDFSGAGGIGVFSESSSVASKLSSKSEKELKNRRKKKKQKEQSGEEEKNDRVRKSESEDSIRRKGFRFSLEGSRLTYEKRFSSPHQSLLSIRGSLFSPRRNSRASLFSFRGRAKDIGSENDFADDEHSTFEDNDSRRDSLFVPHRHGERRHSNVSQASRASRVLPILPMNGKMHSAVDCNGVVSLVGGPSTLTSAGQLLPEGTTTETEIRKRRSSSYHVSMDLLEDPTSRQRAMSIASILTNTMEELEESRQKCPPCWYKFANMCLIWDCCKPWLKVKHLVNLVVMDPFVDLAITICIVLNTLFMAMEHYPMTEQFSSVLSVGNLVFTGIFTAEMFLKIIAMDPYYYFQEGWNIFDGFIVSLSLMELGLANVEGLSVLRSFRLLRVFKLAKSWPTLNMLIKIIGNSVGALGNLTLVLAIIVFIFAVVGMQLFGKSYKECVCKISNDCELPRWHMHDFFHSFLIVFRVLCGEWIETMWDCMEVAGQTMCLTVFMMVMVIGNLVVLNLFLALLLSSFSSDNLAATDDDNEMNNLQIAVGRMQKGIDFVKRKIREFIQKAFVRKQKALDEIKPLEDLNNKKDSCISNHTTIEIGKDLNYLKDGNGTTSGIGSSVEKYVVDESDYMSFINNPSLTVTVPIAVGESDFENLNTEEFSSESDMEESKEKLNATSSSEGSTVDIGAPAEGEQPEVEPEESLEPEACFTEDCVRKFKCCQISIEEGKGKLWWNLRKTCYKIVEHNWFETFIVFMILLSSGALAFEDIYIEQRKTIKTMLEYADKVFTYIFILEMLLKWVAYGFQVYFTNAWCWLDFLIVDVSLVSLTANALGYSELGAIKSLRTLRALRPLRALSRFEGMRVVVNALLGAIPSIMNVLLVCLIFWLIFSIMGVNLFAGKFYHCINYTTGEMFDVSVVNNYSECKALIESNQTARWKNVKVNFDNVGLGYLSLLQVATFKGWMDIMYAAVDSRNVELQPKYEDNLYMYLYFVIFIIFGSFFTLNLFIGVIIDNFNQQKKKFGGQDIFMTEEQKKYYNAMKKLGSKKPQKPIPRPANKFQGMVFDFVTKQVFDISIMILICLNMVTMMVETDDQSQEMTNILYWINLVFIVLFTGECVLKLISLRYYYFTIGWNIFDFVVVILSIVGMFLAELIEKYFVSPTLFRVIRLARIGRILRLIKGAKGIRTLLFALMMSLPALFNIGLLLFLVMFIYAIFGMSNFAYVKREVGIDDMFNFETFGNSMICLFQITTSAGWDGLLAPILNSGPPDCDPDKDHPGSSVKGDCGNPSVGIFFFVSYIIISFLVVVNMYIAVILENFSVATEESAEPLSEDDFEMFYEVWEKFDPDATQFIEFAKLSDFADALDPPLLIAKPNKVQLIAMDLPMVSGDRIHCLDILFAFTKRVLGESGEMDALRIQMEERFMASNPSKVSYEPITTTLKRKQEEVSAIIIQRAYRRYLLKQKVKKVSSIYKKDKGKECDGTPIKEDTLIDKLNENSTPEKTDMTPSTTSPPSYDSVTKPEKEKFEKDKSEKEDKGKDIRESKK
Sequence of Cytochrome P450 2D6 (P10635 whole entry): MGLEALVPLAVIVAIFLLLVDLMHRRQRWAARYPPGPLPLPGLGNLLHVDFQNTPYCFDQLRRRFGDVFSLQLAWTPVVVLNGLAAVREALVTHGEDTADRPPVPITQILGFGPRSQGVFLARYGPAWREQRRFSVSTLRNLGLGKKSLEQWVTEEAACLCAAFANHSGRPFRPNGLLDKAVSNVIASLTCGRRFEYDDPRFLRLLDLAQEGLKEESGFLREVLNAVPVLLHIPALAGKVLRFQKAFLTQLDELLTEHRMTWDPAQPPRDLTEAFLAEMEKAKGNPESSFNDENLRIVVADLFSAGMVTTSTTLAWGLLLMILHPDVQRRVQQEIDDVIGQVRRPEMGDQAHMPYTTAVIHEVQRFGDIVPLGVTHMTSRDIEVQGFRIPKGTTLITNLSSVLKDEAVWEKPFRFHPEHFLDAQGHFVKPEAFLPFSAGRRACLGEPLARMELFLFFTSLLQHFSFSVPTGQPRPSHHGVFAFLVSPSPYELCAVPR

Row | Compound | inhibition [2] | inhibition at 10 µM [3] | inhibition [4] | inhibition [5] | inhibition [6] | inhibition [7] | IC50 [8] | inhibition [9] | inhibition [10] | inhibition [11] | inhibition [12] | inhibition [13] | inhibition [14] | IC50 [15] | inhibition [16] | inhibition [17] | inhibition [18] | Activity (Hippocampus [20]) | Activity (Hippocampus [24]) | IC50 (Cytochrome P450 2D6) | other results
1 | Nc1nc(N)c(-c2cc(Cl)cc(Cl)c2Cl)c(CF)n1 | 2.3% | 39% | 100% | 56% | 37% | 43.4% | 40 nM | 62.7% | 81.4% | 44% | 0.7% | 88.5% | 98% | 2600 nM | 86% | 97.3% | 75.2% |  |  |  | Activity (Hippocampus [1]): 93%
2 | Nc1nnc(-c2cccc(Cl)c2Cl)c(N)n1 [LAMOTRIGINE] |  | 40% | 22% | 44% | 23% |  | 2600 nM |  |  | 45% |  |  | 21% | 219000 nM | 46% |  |  | 33% |  |  | inhibition [19]: 18.1%; inhibition [21]: 17%; inhibition [22]: 4.1%; inhibition [23]: 7.9%
3 | NCc1noc(-c2nn(Cc3ccccc3)c3ccccc23)n1 | 9.5% | 48% | 79% | 48% |  | 1.9% | 3300 nM | 40.9% | 1.1% | 59% | 6.6% | 14.7% | 97% | 17500 nM | 90% | 18.7% | 10.8% |  | 99% | 90 nM | IC50 (Cytochrome P450 1A2): 9 nM; Activity (Rattus norvegicus [25]): Active; IC50 [26]: 660 nM
4 | CN1CCN(c2ncc(-c3cc(Cl)cc(Cl)c3Cl)c(N)n2)CC1 [SIPATRIGINE] | 10.4% | 97% | 61% | 55% | 70% | 40.1% |  | 43.4% | 37% | 67% | 21.6% | 84.6% | 97% |  | 76% | 63.2% | 75.2% | 57% |  |  | 
5 | NCc1noc(-c2c3ccccc3nn2Cc2ccccc2)n1 | 10.2% | 81% | 78% | 51% |  | 35.8% | 6700 nM | 31.5% | 29% | 92% | 13% | 70.8% | 98% | 44200 nM | 84% | 65.8% | 33.8% |  | 63% | > 10000 nM | IC50 (Cytochrome P450 1A2): 315 nM; Activity (Rattus norvegicus [25]): Active; Activity (Rattus norvegicus [27]): 10%; Activity [28]: Active; Activity (Rattus norvegicus [29]): Active; IC50 [26]: 1030 nM; Activity (Rattus norvegicus [30]): Active; Activity (Rattus norvegicus [31]): 60%
